Measured values taken from paper PMC11903327 (Clinical and Translational Science, 2025).
Values after ≈ are worked out from the molar mass of the structure shown. Where two headings read alike, the source gives them in different places.

Columns and labels:
[1] = clinical dose of 5 mg; cited from earlier work
[2] = Biopharmaceutical classification system; type: physicochemical; details: based on low aqueous solubility and high in vitro permeability
[3] = ref Takeda data on file, cited from earlier work
[4] = type: in vivo, human; details: for CL/F: arithmetic mean (SD)
Method in brief: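 Healthy nonsmoking adults aged 18–55, BMI 18–29 kg/m2. Randomized fed/fasted crossover: single 5 mg oral dose fasted or 30 min after a high-fat breakfast (~800–1000 kcal, 50% fat), with ≥14-day washout. Period 3: rabeprazole 40 mg QD with breakfast for 6 days, then fasted 1 h before dosing. Plasma sampled pre-dose to 168 h, LC-MS/MS (1.00–750 ng/mL). Noncompartmental PK; mixed-effects geometric LSM ratios, 90% CIs.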

[5] = Clinical mass balance study with radiolabelled fruquintinib; type: in vivo, human; details: single 5 mg dose in humans; inferred from metabolic profile
[6] = single oral radiolabeled fruquintinib 5 mg; cited from earlier work
[7] = test system: colorectal adenocarcinoma‐2 cell; details: colorectal adenocarcinoma-2 cells; cited from earlier work
[8] = type: in vivo, human
[9] = healthy Chinese subjects, fruquintinib 4 mg, cited from earlier work
[10] = Phase 1 dose-escalation study, QD dosing; cited from earlier work
[11] = healthy subjects, cited from earlier work
pKa = type: physicochemical
[12] = In vitro aqueous solubility in buffer systems across pH 1 to 6.8; type: physicochemical; details: 37 °C, thermodynamic from solid

CNC(=O)c1ccccc1Sc1ccc2c(/C=C/c3ccccn3)n[nH]c2c1 [axitinib]
DDI (based on AUC) when combined with rabeprazole [1]: no clinically meaningful DDI | food effect [1]: no clinically meaningful food effect

CNC(=O)c1c(C)oc2cc(Oc3ncnc4cc(OC)c(OC)cc34)ccc12 [Fruquintinib]
biopharmaceutical classification system (BCS) class [2]: class 2 | time stable in simulated gastric fluids ([3]; simulated gastric fluids): at least 1 h | time stable in simulated intestinal fluids ([3]; simulated intestinal fluids): at least 3 h | time after dosing at which peak concentrations were achieved ([4]; fruquintinib 5 mg oral, under fed and fasted conditions): approximately 4 h | effects of food or rabeprazole on fruquintinib PK ([4]; healthy subjects, fruquintinib 5 mg): No clinically relevant effects | Tmax ([4]; human, plasma, oral): 0.5 h | Tmax ([4]; human, plasma, po, 5 mg): 4 h | CL/F ([4]; single oral fruquintinib 5 mg + rabeprazole 40 mg, fasted): 15.6 (4.59) mL/min | CL/F ([4]; single oral fruquintinib 5 mg, fasted (reference)): 17.1 (5.22) mL/min | CL/F ([4]; single oral fruquintinib 5 mg, fed (high-fat meal)): 16.3 (4.32) mL/min | Tmax ([4]; single oral fruquintinib 5 mg, fed (high-fat meal), median (minimum–maximum)): 4.00 (2.00–6.00) h | fraction of the dose absorbed [5]: > 85% | dose recovered in feces [6]: 30% | unchanged fruquintinib in feces, of the administered dose [6]: 5.34% | unchanged fruquintinib in urine, of the administered dose [6]: 0.50% | apical-to-basolateral apparent permeability [7]: 30 ×10⁻⁶ cm/s | efflux ratio [7]: ~1 | relation of AEs to fruquintinib ([8]; all five AEs): not related | severity of AEs ([8]; all five AEs): mild | subjects reporting AEs ([8]; four of 14 subjects, five AEs, all treatment periods): 29% | changes in chemistry, hematology, urinalysis and coagulation laboratory test results ([8]; over time during the study): no clinically significant changes | tolerability ([8]; with or without food or with rabeprazole): well tolerated | effect of a high-fat meal on the PK of fruquintinib [9]: no clinically significant effect | least squares GMR (90% CI) for AUC0-inf ([9]; high-fat meal vs fasted): 97.2% (94.0%–100.4%) | least squares GMR (90% CI) for Cmax ([9]; high-fat meal vs fasted): 82.9% (76.7%–89.5%) | maximum-tolerated dose [10]: 4 mg | change in fruquintinib exposure ([11]; coadministration with a CYP3A inducer): decreased | change in fruquintinib AUC or Cmax ([11]; coadministration with a CYP3A inhibitor): no clinically meaningful change | pKa (pKa): 2.78 | solubility at 48 h ([12]; pH 1, simulated gastric fluid): 130 µg/mL (≈ 330 µM) | solubility at 48 h ([12]; pH 4.5, aqueous buffer): 0.9 µg/mL (≈ 2.29 µM) | solubility at 48 h ([12]; pH 6.8, aqueous buffer): 0.9 µg/mL (≈ 2.29 µM)
